The results in this text go back to ChEMBL document CHEMBL5126630, “Optimization of the Prodrug Moiety of Remdesivir to Improve Lung Exposure/Selectivity and Enhance Anti-SARS-CoV-2 Activity” (J Med Chem, 2022).

A short description of series [1]: Stability in human plasma assessed as half life. It is filed as ADME, cell-free.
A short description of series [2]: Stability in human microsomes assessed as half life. It is filed as ADME, Microsome.
Series [3] is described as follows: Stability in hamster plasma assessed as half life. The conditions noted are these: chinese hamster. It is filed as ADME, cell-free, Cricetulus griseus.
The nature of series [4]: Stability in hamster microsomes assessed as half life. The conditions noted are these: chinese hamster. It is filed as ADME, Cricetulus griseus, Microsome.
Series [5] in a line: Stability in mouse plasma assessed as half life. It is filed as ADME, cell-free.
Series [6] can be described thus: Stability in mouse microsomes assessed as half life. It is filed as ADME, Microsome.
Series [7] can be described thus: Drug metabolism in hamster lung assessed as NTP metabolite formation at 10 mg/kg, iv measured upto 24 hrs by LC-MS/MS analysis. It is filed as ADME, organism-based, Cricetulus griseus. The conditions noted are these: chinese hamster, in vivo. The essentials: (§1)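 Female catheterized hamsters were dosed 10 mg/kg iv at 2 mg/mL; remdesivir was in 15% cyclodextrin at pH 3–3.5 and the prodrug in cyclodextrin or albumin. Two per group were sacrificed at 0.5–24 h. Tissues were homogenized in 70% methanol with internal standard. NTP was measured by ion-pairing LC-MS/MS (dimethylhexylamine/ammonium formate mobile phase), negative-ion MRM, against 10-point 5–5000 ng/mL standards. Exposure was reported as AUC.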

A short description of series [8]: Drug metabolism in hamster spleen assessed as NTP metabolite formation at 10 mg/kg, iv measured upto 24 hrs by LC-MS/MS analysis. It is filed as ADME, organism-based, Cricetulus griseus. The conditions noted are these: chinese hamster, in vivo. In a few lines: as §1
The nature of series [9]: Drug metabolism in hamster blood assessed as NTP metabolite formation at 10 mg/kg, iv measured upto 24 hrs by LC-MS/MS analysis. It is filed as ADME, organism-based, Cricetulus griseus. The conditions noted are these: chinese hamster, in vivo. The essentials:
as §1

The subject of series [10] is SARS-CoV-2. Kind of series: Antiviral activity against SARS-CoV-2 beta B.1.351 infected in African green monkey Vero E6 cells assessed as protection against virus-induced cytopathic effect incubated for 2 days by CellTiter-Glo assay. It is filed as functional, organism-based. The conditions noted are these: Severe acute respiratory syndrome coronavirus 2, beta B.1.351, Vero 76, 48 h.

Series [11] is described as follows: Drug metabolism in hamster lymph node assessed as NTP metabolite formation at 10 mg/kg, iv measured upto 24 hrs by LC-MS/MS analysis. It is filed as ADME, organism-based, Cricetulus griseus. The conditions noted are these: chinese hamster, in vivo. The essentials:
as §1

Series [12] in a line: Drug accumulation in hamster kidney at 10 mg/kg, iv measured upto 24 hrs by LC-MS/MS analysis. The conditions noted are these: chinese hamster, in vivo. It is filed as ADME, organism-based, Cricetulus griseus. The essentials: (§2)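 Catheterized female hamsters received 10 mg/kg iv at 2 mg/mL. The remdesivir vehicle was 15% cyclodextrin at pH 3–3.5; the test prodrug was given in cyclodextrin or albumin formulation. Two animals per group were sacrificed at 0.5, 1, 4, 7 and 24 h. Tissues were homogenized in 5-fold 70% methanol with internal standard and supernatants analysed by LC-MS against 5–5000 ng/mL standard curves.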

A short description of series [13]: Drug accumulation in hamster liver at 10 mg/kg, iv measured upto 24 hrs by LC-MS/MS analysis. It is filed as ADME, organism-based, Cricetulus griseus. The conditions noted are these: chinese hamster, in vivo. The essentials:
as §2

Series [14] in a line: Prodrug activation in human Calu-3 cells assessed as ALA release at 10 uM measured upto 12 hrs by LC-MS analysis. It is filed as cell-based. The conditions noted are these: calu-3, 12 h. In a few lines:
(§3)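 Calu-3 cells (1–5 × 10^5/well) were cultured 12 h, then exposed to 10 μM drug at 37 °C for 2, 6 and 12 h (n = 3). Cells were detached with trypsin-EDTA, pelleted and washed three times with ice-cold PBS. Drug was extracted overnight at −20 °C in ice-cold 70% methanol, and supernatants were analysed by LC-MS.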

Series [15] can be described thus: Prodrug activation in human Calu-3 cells assessed as NUC release at 10 uM measured upto 12 hrs by LC-MS analysis. It is filed as cell-based. The conditions noted are these: calu-3, 12 h. The essentials:
as §3

Series [16] can be described thus: Prodrug activation in human Calu-3 cells assessed as NTP release at 10 uM measured upto 12 hrs by LC-MS analysis. It is filed as cell-based. The conditions noted are these: calu-3, 12 h. In a few lines:
as §3

Series [17] concerns SARS-CoV-2. Kind of series: Antiviral activity against SARS-CoV-2 infected in African green monkey Vero E6 cells assessed as protection against virus-induced cytopathic effect incubated for 2 days by CellTiter-Glo assay. It is filed as functional, organism-based. The conditions noted are these: Severe acute respiratory syndrome coronavirus 2, Vero 76, 48 h.
In series [18] the test system is SARS-CoV-2. Briefly: Antiviral activity against SARS-CoV-2 alpha B.1.1.7 infected in African green monkey Vero E6 cells assessed as protection against virus-induced cytopathic effect incubated for 2 days by CellTiter-Glo assay. It is filed as functional, organism-based. The conditions noted are these: Severe acute respiratory syndrome coronavirus 2, alpha B.1.1.7, Vero 76, 48 h.

The subject of series [19] is SARS-CoV-2. Kind of series: Antiviral activity against SARS-CoV-2 gamma P.1 infected in African green monkey Vero E6 cells assessed as protection against virus-induced cytopathic effect incubated for 2 days by CellTiter-Glo assay. It is filed as functional, organism-based. The conditions noted are these: Severe acute respiratory syndrome coronavirus 2, gamma P.1, Vero 76, 48 h.

Series [20] concerns SARS-CoV-2. Kind of series: Antiviral activity against SARS-CoV-2 delta B.1.617.2 infected in African green monkey Vero E6 cells assessed as protection against virus-induced cytopathic effect incubated for 2 days by CellTiter-Glo assay. It is filed as functional, organism-based. The conditions noted are these: Severe acute respiratory syndrome coronavirus 2, delta B.1.617.2, Vero 76, 48 h.

Another series has as its system Vero 76. Briefly: Cytotoxicity against African green monkey Vero E6 cells at 10 uM. The conditions noted are these: chlorocebus sabaeus, vero 76, 10 µM. It is filed as toxicity, cell-based.
Series [21] has as its system SARS-CoV-2. Kind of series: Antiviral activity against SARS-CoV-2 infected in African green monkey Vero E6 cells assessed as reduction in viral titer incubated for 2 days by CellTiter-Glo assay. The conditions noted are these: Severe acute respiratory syndrome coronavirus 2; Vero 76; time 2.0 day. It is filed as functional, organism-based.

The source made the active and inactive calls. The calls are words filed in the database; no cut-off is given here.

Turning to `CCCCCCCCCCCCOC(=O)[C@H](C)NP(=O)(OC[C@H]1O[C@@](C#N)(c2ccc3c(N)ncnn23)[C@H](O)[C@@H]1O)Oc1ccccc1` (stereo not given in full), the half-life in series [1] turned out to be 47.1 min; in series [2], 4.29 min; in series [3], 71.2 min; in series [4], 2.72 min.

`CCCCC/C=C\C/C=C\CCCCCCCCOC(=O)[C@H](C)NP(=O)(OC[C@H]1O[C@@](C#N)(c2ccc3c(N)ncnn23)[C@H](O)[C@@H]1O)Oc1cccc2ccccc12` (stereo not given in full): the half-life in series [1] was 286 min; in series [2], 19.7 min; in series [3], 271 min; in series [4], 61.8 min; in series [5], 3.44 min; in series [6] it was 13.6 min.

On to `CCCCCCCCCCCCOC(=O)[C@H](C)NP(=O)(OC[C@H]1O[C@@](C#N)(c2ccc3c(N)ncnn23)[C@H](O)[C@@H]1O)Oc1cccc2ccccc12` (stereo not given in full), for which the half-life in [1] came to 154 min; in series [2], 6.11 min; in series [3], 158 min; in series [4], 3.49 min.

On to `CCC(CC)COC(=O)[C@H](C)N[P@](=O)(OC[C@H]1O[C@@](C#N)(c2ccc3c(N)ncnn23)[C@H](O)[C@@H]1O)Oc1ccccc1` [REMDESIVIR], for which the half-life is 40.7 min in [1], 0.86 min in series [2], 54.5 min in [3] and 0.48 min in series [4]. Besides, the Drug metabolism result in series [7], in series [8], in [9], in series [11], in series [14] and in series [15] was “Metabolite_Detected” each time. For the same compound, in [16], the Drug metabolism entry is “Metabolite_Detected”. Also, the EC50 was determined as 32 µM in the series on SARS-CoV-2 [10]; 3.3 µM in the series on SARS-CoV-2 [17]; 4.7 µM in the series on SARS-CoV-2 [18]; 3.7 µM with SARS-CoV-2 [19]; 9.2 µM with SARS-CoV-2 [20]. In addition, the Drug uptake in series [12] and in [13] was 80% each time. In addition, the Activity entry with Vero 76 is given as “Non-Toxic”. Further, the result in the series with SARS-CoV-2 [21] was Active.

For the compound `CCCCC/C=C\C/C=C\CCCCCCCCOC(=O)[C@H](C)NP(=O)(OC[C@H]1O[C@@](C#N)(c2ccc3c(N)ncnn23)[C@H](O)[C@@H]1O)Oc1ccccc1` (stereo not given in full), the half-life in series [1] was determined as 192 min; in series [2], 8.33 min; in [3], 128 min; in [4], 16.2 min; in series [5], 1.03 min; in series [6], 8.65 min. In addition, the Drug metabolism result in [7], in series [8], in series [9], in series [11], in series [14] and in series [15] was “Metabolite_Detected” in each case. The Drug metabolism result in [16] is given as “Metabolite_Detected”. The EC50 in the series on SARS-CoV-2 [10] turned out to be 15.9 µM; in the series on SARS-CoV-2 [17] it was 0.4 µM; in the series with SARS-CoV-2 [18], 2.5 µM; with SARS-CoV-2 [19] it was 1.7 µM; with SARS-CoV-2 [20], 5.6 µM. Moreover, the Drug uptake in [12] and in [13] was 80% each time. Besides, the Activity entry in the series on Vero 76 is reported as “Non-Toxic”. Further, the outcome in the series on SARS-CoV-2 [21] was Active.

In the case of `C[C@H](NP(=O)(OC[C@H]1O[C@@](C#N)(c2ccc3c(N)ncnn23)[C@H](O)[C@@H]1O)Oc1cccc2ccccc12)C(=O)OCc1ccccc1` (stereo not given in full), the half-life was determined as 52.4 min in series [1], 1.05 min in series [2], 55.8 min in [3] and 0.46 min in series [4].
